# Assay outcomes as filed in PubChem.
# PolyA inhibitor = blocks polyadenylation in yeast reporter cells | activity score, % at 12 µM | S. cerevisiae SKY197-pL101 polyadenylation reporter, beta-gal luminescence; efflux-impaired pdr1/pdr3 knockout yeast; score 100 = 6 SD above DMSO | AID 1875 | actives 0.02% (n = 300,000);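 active = lowest replicate activity score at least 50, where 100 means six control SD above control mean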;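 note: yeast exposed to compound for 9 h at 30 °C; higher score means more reporter readthrough which indicates perturbed polyadenylation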
# GSK3beta inhib = blocks human GSK3beta kinase activity | P49841 | activity score (negative = inhibition), % at 10 µM | GST-GSK3beta kinase, ADP-Glo luminescence, 60 min; stronger effect = lower value | actives 0.038% (n = 300,000) | AID 2097;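 active = more than half of replicate wells score below -50%, meaning over 50% inhibition versus plate controls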;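 note: 0% = median DMSO wells and -100% = median GW8510 positive control wells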
#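 Test system: GST-tagged human GSK3beta kinase, cell-free; evaluation: activity score scaled between in-plate DMSO and GW8510 controls; measured by: ADP-Glo luminescence; incubation: 60 min reaction, RT; benchmarks: DMSO and 20 µM GW8510; reagent: peptide substrate plus 25 µM ATP (final); medium: Tris/MgCl2 kinase buffer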
# GSK3A inh = human GSK-3 alpha kinase inhibition. P49840. ADP-Glo luminescence, 60 min. inhibition, % at 10 µM. actives 0.1% (n = 320,000). AID 2650;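 active = more than half of replicates show inhibition above 20%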;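 note: GST-tagged GSK-3 alpha with peptide substrate and 25 µM ATP; 0% = DMSO neutral wells and 100% = GW8510 positive control wells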
# Target sequence (P49840 whole entry, looked up): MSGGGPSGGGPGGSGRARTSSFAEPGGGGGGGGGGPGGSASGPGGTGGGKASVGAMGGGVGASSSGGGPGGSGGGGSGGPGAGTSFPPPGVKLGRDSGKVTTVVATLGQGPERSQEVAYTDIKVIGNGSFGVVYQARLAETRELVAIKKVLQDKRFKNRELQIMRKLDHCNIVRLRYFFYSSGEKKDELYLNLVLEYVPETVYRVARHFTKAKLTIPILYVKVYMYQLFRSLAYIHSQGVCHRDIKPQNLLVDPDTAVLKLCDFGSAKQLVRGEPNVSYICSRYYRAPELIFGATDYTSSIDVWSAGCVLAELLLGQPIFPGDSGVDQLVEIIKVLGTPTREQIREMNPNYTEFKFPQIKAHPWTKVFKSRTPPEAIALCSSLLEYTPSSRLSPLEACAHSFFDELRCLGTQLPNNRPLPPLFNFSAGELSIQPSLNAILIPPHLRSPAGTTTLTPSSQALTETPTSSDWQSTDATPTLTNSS
# STK33 kinase inh = human STK33 kinase inhibition. purified STK33, MBP phosphorylation, ADP-Glo luminescence. inhibition, % at 10 µM. actives 0.073% (n = 320,000);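 active = inhibition at or above 25%, using the most active replicate where run in duplicate; inactive = inhibition below 25%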
# Efflux pump inh = inhibitors of Candida antifungal efflux pumps expressed in yeast; S. cerevisiae Candida pump triplex, Nile Red efflux; inhibition, % at 10 µM; actives 0.44% (n = 330,000);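 active = plate passing quality check with inhibition over a set limit, or well fluorescence over plate mean plus 4 SD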;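 note: Nile Red retained in pooled yeast measured as flow cytometry median fluorescence; 0% = buffer negative control and 100% = Enniatin B positive control; higher means more Nile Red kept so more efflux inhibition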
# Cmpd fluor yeast = counter-screen for efflux pump inhibitors: compound fluorescence; fluorescence ratio to DMSO, % at 10 µM; shares compounds with Efflux pump inh; S. cerevisiae AD/pABC3, flow cytometry; actives 4% (n = 1,700);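 active = fluorescence ratio to DMSO above its plate's cutoff, the plate mean ratio plus 5 SD, cut at about 210% in these data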;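 note: unstained yeast with no Nile Red so the signal is compound autofluorescence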
# CaMdr1 efflux inh = inhibitors of Candida albicans Mdr1 efflux pump | S. cerevisiae AD/CaMDR1, Nile Red efflux, flow cytometry | actives 1% (n = 1,700) | inhibition, % at 10 µM | shares compounds with Efflux pump inh; in the data active = inhibition above about 26%;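 note: 0% = DMSO vehicle and 100% = reference inhibitor; higher means more Nile Red retained so more efflux inhibition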
# CaCdr2 efflux inh = blocks the Candida albicans Cdr2 efflux pump in yeast; shares compounds with Efflux pump inh; S. cerevisiae AD/CaCDR2, Nile Red retention, flow cytometry; Nile Red retention ratio vs DMSO, % at 10 µM; actives 4% (n = 1,700); AID 588520; in the data active = Nile Red retention ratio vs DMSO above about 190%;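 note: higher ratio means more blocking of Cdr2 efflux of the dye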
# Cdr1 pump inh = inhibitors of Candida albicans Cdr1 efflux pump; shares compounds with Efflux pump inh; S. cerevisiae AD/CaCDR1, Nile Red efflux, flow cytometry; inhibition, % at 10 µM; actives 1% (n = 1,700); AID 588522;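 active = inhibition above the screen-wide mean plus twice its standard deviation, cut at about 32% in these data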
# Active calls of the source: *; nt = not tested or not shown. An excerpt weighted towards active compounds, which were near 0.6% of everything screened.
SMILES,PolyA inhibitor,GSK3beta inhib,GSK3A inh,STK33 kinase inh,Efflux pump inh,Cmpd fluor yeast,CaMdr1 efflux inh,CaCdr2 efflux inh,Cdr1 pump inh
CCC(=O)c1ccc(OCC(=O)OCC(=O)NCCC2=CCCCC2)cc1,-2,1,0,0,0,nt,nt,nt,nt
CCC(C)N(C(=O)Cn1nnc(-c2ccc(F)cc2)n1)C1CCS(=O)(=O)C1 (stereo not drawn),-18,3,-1,-2,0.5*,114,1,123,0
CCN(CC(=O)Nc1ccc(NC(C)=O)cc1)CC(=O)Nc1ccccc1C(=O)c1ccccc1,-1,4,-1,5,0.7*,114,0,112,0
O=C(CN1CCN(CCOCCO)CC1)N1c2ccccc2Sc2ccc(Cl)cc21,-3,5,5,0,1.4*,105,0,104,0
COc1ccc(OC)c(C(=O)c2coc3ccc(O)c(CN(C)C)c23)c1,19,3,0,-1,0,nt,nt,nt,nt
COC(=O)C1=C(C)Nc2c(c(=O)n(C)c(=O)n2C)C1c1ccc(Cl)cc1 (stereo not drawn),6,0,-2,-2,22*,101,0,96,0
CCOc1ccc(-c2cc(C(=O)N3CCN(C)CC3)c3ccccc3n2)cc1,-12,2,-5,-2,0,99,0,105,0
COCCn1c(SCc2ccc(Cl)cc2)nc2c1c(=O)[nH]c(=O)n2C,-2,1,-3,-1,0,nt,nt,nt,nt
O=C(NC(=S)Nc1ccc2[nH]c(=O)[nH]c2c1)c1cncc(Br)c1,14,-22,-1,0,0.8*,103,0,101,0
Cn1cc(C(c2ccccn2)c2cn(C)c3ccccc23)c2ccccc21,12,2,4,0,57*,88,86*,103,32*
Cc1ccc(/C=C2\SC(=S)N(NS(=O)(=O)c3ccc(C)cc3)C2=O)cc1,-20,8,-4,0,0,nt,nt,nt,nt
CC(C)c1ccc(/C=c2\sc3nc(-c4ccncc4)nn3c2=O)cc1,5,3,-5,-2,0,105,0,108,0
CN(C(=O)COC(=O)/C=C/c1cccs1)C1CCCCC1,nt,nt,8,0,0,nt,nt,nt,nt
COc1ccc(OC)c(S(=O)(=O)Nc2cc(C)on2)c1,23,2,-2,0,-1,nt,nt,nt,nt
CCOC(=O)c1c(C)c(C)n(Cc2cccc(OC)c2OC)c1C,-8,2,-1,-1,14*,97,0,87,0
CC(C)CN(CC(C)C)C(=O)Nc1ccc(F)cc1F,2,4,-2,-1,0,nt,nt,nt,nt
O=C(CN1CCN(Cc2ccc(F)cc2)CC1)NCc1ccccc1,1,-4,-1,0,0,nt,nt,nt,nt
Cc1ccsc1-c1nc(C(N)=O)c2[nH]c(=O)n(-c3ccc(Cl)cc3)c2n1,15,-1,-1,-2,0,84,0,104,0
CCSc1cc(N2CCOCC2)nc(-c2ccc(Cl)cc2)n1,-21,2,-2,-2,0,103,0,96,0
Cc1ccc(Cn2nnc3c(=O)[nH]c(C4CCN(S(=O)(=O)c5ccc(C)cc5)CC4)nc32)cc1,nt,1,-2,0,0,100,0,112,1
O=C(CNC(=O)c1ccccc1)NCC1COc2ccccc2O1 (stereo not drawn),-6,-11,9,6,0,nt,nt,nt,nt
CC(=O)OCCCNc1cc(Sc2nc3ccccc3s2)c2nonc2c1[N+](=O)[O-],5,0,0,0,0,nt,nt,nt,nt
